Test results published in ChEMBL document CHEMBL1124607, “Studies on antitumor agents. 8. Antitumor activities of O-alkyl derivatives of 2'-deoxy-5-(trifluoromethyl)uridine and 2'-deoxy-5-fluorouridine” (1989).

Species on record: Mus musculus
Assay: Antitumor activity against transplanted tumor sarcoma 180 expressed as effective dose.
Type: functional
Outline: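 Male ICR mice, five weeks old, implanted s.c. in the axilla with 5×10^6 sarcoma 180 cells. Starting 24 h after implant, compounds were given orally once daily for 7 consecutive days as a suspension in 0.5% CMC with 0.1% Tween 80. Seven mice per dose. Tumors were excised and weighed on day 10, and inhibition was taken from treated/control tumor weight.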

**Q.** Which ED50 does the source give for `Cc1ccccc1COC[C@H]1O[C@@H](n2cc(C(F)(F)F)c(=O)[nH]c2=O)C[C@@H]1O` here?
**A.** Its ED50 is greater than 40 mg/kg/day.

**Q.** How did the ED50 turn out when `O=c1[nH]c(=O)n([C@H]2C[C@H](OCc3ccc(Cl)cc3)[C@@H](CO)O2)cc1C(F)(F)F` was run?
**A.** Its ED50 is less than 10 mg/kg/day.

**Q.** Which ED50 does the source give for `COc1ccc(COC[C@H]2O[C@@H](n3cc(C(F)(F)F)c(=O)[nH]c3=O)C[C@@H]2O)cc1` here?
**A.** Its ED50 is greater than 40 mg/kg/day.

**Q.** With `Cc1cccc(CO[C@H]2C[C@H](n3cc(C(F)(F)F)c(=O)[nH]c3=O)O[C@@H]2CO)c1` as the molecule, how does the ED50 read?
**A.** The ED50 was 36 mg/kg/day.

**Q.** For `Cc1cccc(COC[C@H]2O[C@@H](n3cc(C(F)(F)F)c(=O)[nH]c3=O)C[C@@H]2O)c1`, which ED50 is on record?
**A.** Its ED50 is 28 mg/kg/day.

**Q.** With `Cc1ccccc1CO[C@H]1C[C@H](n2cc(C(F)(F)F)c(=O)[nH]c2=O)O[C@@H]1CO` as the molecule, how does the ED50 read?
**A.** The ED50 was 40 mg/kg/day.

**Q.** With `CCOC[C@H]1O[C@@H](n2cc(C(F)(F)F)c(=O)n(C(=O)c3ccccc3)c2=O)C[C@@H]1O` as the molecule, how does the ED50 read?
**A.** Its ED50 is 23 mg/kg/day.

**Q.** Which ED50 does the source give for `O=C(c1ccccc1)n1c(=O)c(C(F)(F)F)cn([C@H]2C[C@H](OCc3ccccc3)[C@@H](CO)O2)c1=O` here?
**A.** Its ED50 is 26 mg/kg/day.

**Q.** With `CCO[C@H]1C[C@H](n2cc(C(F)(F)F)c(=O)[nH]c2=O)O[C@@H]1CO` as the molecule, how does the ED50 read?
**A.** Its ED50 is 15 mg/kg/day.

**Q.** How did the ED50 turn out when `CCO[C@H]1C[C@H](n2cc(C(F)(F)F)c(=O)n(C(=O)c3ccccc3)c2=O)O[C@@H]1CO` was run?
**A.** The ED50 was 37 mg/kg/day.

**Q.** How did the ED50 turn out when `O=c1[nH]c(=O)n([C@H]2C[C@H](OCc3ccccc3)[C@@H](COCc3ccccc3)O2)cc1C(F)(F)F` was run?
**A.** Its ED50 is greater than 40 mg/kg/day.

**Q.** `CCOC[C@H]1O[C@@H](n2cc(C(F)(F)F)c(=O)[nH]c2=O)C[C@@H]1O` was tested. Which ED50 did it give?
**A.** Its ED50 is 14 mg/kg/day.

**Q.** How did the ED50 turn out when `O=c1[nH]c(=O)n([C@H]2C[C@H](O)[C@@H](COCc3ccc(Cl)cc3)O2)cc1C(F)(F)F` was run?
**A.** Its ED50 is 14 mg/kg/day.

**Q.** For `O=c1[nH]c(=O)n([C@H]2C[C@H](OCc3ccccc3)[C@@H](CO)O2)cc1C(F)(F)F`, which ED50 is on record?
**A.** The ED50 was 13 mg/kg/day.

**Q.** Which ED50 does the source give for `CCO[C@H]1C[C@H](n2cc(F)c(=O)[nH]c2=O)O[C@@H]1CO` here?
**A.** Its ED50 is greater than 40 mg/kg/day.

**Q.** For `O=c1[nH]c(=O)n([C@H]2C[C@H](OCc3ccccc3)[C@@H](CO)O2)cc1F`, which ED50 is on record?
**A.** The ED50 was 12 mg/kg/day.

**Q.** How did the ED50 turn out when `CCOC[C@H]1O[C@@H](n2cc(F)c(=O)[nH]c2=O)C[C@@H]1O` was run?
**A.** Its ED50 is 39 mg/kg/day.

**Q.** For `O=c1c(C(F)(F)F)cn([C@H]2C[C@H](O)[C@@H](CO)O2)c(=O)n1Cc1ccccc1`, which ED50 is on record?
**A.** Its ED50 is greater than 40 mg/kg/day.

**Q.** How did the ED50 turn out when `O=c1[nH]c(=O)n([C@H]2C[C@H](O)[C@@H](COCc3ccccc3)O2)cc1C(F)(F)F` was run?
**A.** Its ED50 is 15 mg/kg/day.

**Q.** For `COc1ccc(CO[C@H]2C[C@H](n3cc(C(F)(F)F)c(=O)[nH]c3=O)O[C@@H]2CO)cc1`, which ED50 is on record?
**A.** The ED50 was greater than 40 mg/kg/day.

**Q.** `O=c1[nH]c(=O)n([C@H]2C[C@H](O)[C@@H](COCc3ccccc3)O2)cc1F` was tested. Which ED50 did it give?
**A.** Its ED50 is 16 mg/kg/day.

**Q.** With `O=c1nc(OCc2ccccc2)c(C(F)(F)F)cn1[C@H]1C[C@H](O)[C@@H](CO)O1` as the molecule, how does the ED50 read?
**A.** The ED50 was greater than 40 mg/kg/day.

**Q.** Which ED50 does the source give for `CCOC[C@H]1O[C@@H](n2cc(C(F)(F)F)c(=O)[nH]c2=O)C[C@@H]1OCC` here?
**A.** Its ED50 is 25 mg/kg/day.

**Q.** How did the ED50 turn out when `O=C(c1ccccc1)n1c(=O)c(C(F)(F)F)cn([C@H]2C[C@H](O)[C@@H](COCc3ccccc3)O2)c1=O` was run?
**A.** Its ED50 is 26 mg/kg/day.

**Q.** `O=c1[nH]c(=O)n([C@H]2C[C@H](O)[C@@H](CO)O2)cc1F` [FLOXURIDINE] was tested. Which ED50 did it give?
**A.** Its ED50 is 84 mg/kg/day.

**Q.** For `O=c1[nH]c(=O)n([C@H]2C[C@H](O)[C@@H](CO)O2)cc1C(F)(F)F` [TRIFLURIDINE], which ED50 is on record?
**A.** The ED50 was 63 mg/kg/day.
